Here are results for 18 compounds from ChEMBL document CHEMBL1127817, “Antitumor agents. 150. 2',3',4',5',5,6,7-substituted 2-phenyl-4-quinolones and related compounds: their synthesis, cytotoxicity, and inhibition of tubulin polymerization” (J Med Chem, 1994).

The subject of one experiment is SF-268. In words: In vitro inhibition of tumor cell growth of SF-268, CNS tumor cell line. Format: functional. As to conditions: Homo sapiens.
A further experiment has as its system KM-20L2. In words: In vitro inhibition of tumor cell growth of KM20L2, colon cancer cell line. Format: functional. As to conditions: Homo sapiens.
The test system of another experiment is RXF 393. Briefly: In vitro inhibition of tumor cell growth of RXF-393, renal cancer cell line. The format is functional. As to conditions: Homo sapiens.
A further experiment relates to SK-MEL-5. Briefly: In vitro inhibition of tumor cell growth of SK-Mel-5, melanoma cell line. Format: functional. The following applies: Homo sapiens.
The subject of a further experiment is OVCAR-3. In words: In vitro inhibition of tumor cell growth of OVCAR-3, ovarian cancer cell line. Format: functional. The following applies: Homo sapiens.
The test system of a further experiment is HCT-116. Briefly: In vitro inhibition of tumor cell growth of HCT116, colon cancer cell line. As to conditions: Homo sapiens. The format is functional.
The next experiment relates to NCI-H226. In words: In vitro inhibition of tumor cell growth of NCI-H226, a non small-cell lung cancer cell line. The following applies: Homo sapiens. Format: functional.
A further experiment concerns DMS-114. In words: In vitro inhibition of tumor cell growth of DMS114, a small-cell lung cancer cell line. The following applies: Homo sapiens.
The subject of the next experiment is SF-295. Briefly: In vitro inhibition of tumor cell growth of SF-295, CNS tumor cell line. As to conditions: Homo sapiens. The format is functional.
Another experiment addresses Tubulin beta chain (Bos taurus, UniProt Q6B856). Briefly: Inhibition of tubulin polymerization. The format is functional.
The target of a further experiment is Tubulin (Bos taurus) (UniProt Q6B856+Q862L2+Q862F3). Briefly: Inhibition of colchicine binding to tubulin isolated from bovine brain tissue. Format: functional. The arrangement: concentration or dose not given beside the values. The following applies: concentration not given here. The method, boiled down: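 1.0 μM tubulin incubated with 5.0 μM [3H]colchicine and 5.0 μM test agent; bound colchicine measured by DEAE-cellulose filter technique.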

The structures appear in SMILES notation. pIC50: −log10 of the molar value.

Sequence of Tubulin beta chain (Q6B856 whole entry): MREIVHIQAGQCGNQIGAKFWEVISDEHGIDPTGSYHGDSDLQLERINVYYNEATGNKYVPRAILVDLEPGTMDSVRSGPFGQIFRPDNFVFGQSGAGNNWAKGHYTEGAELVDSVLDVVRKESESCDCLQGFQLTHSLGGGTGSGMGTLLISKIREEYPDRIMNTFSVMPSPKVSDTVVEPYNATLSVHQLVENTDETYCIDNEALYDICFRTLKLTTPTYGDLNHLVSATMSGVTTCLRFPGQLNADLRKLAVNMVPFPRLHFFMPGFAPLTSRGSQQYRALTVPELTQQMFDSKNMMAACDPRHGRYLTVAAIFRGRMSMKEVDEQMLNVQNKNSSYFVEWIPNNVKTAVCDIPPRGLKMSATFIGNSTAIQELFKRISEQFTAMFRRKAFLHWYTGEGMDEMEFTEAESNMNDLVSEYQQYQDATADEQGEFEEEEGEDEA

For the compound `COc1ccc(-c2cc(O)c3cc(Cl)ccc3n2)cc1`, the GI50 in the experiment with SF-268, with KM-20L2, in the experiment with RXF 393, in the experiment with SK-MEL-5, in the experiment on OVCAR-3 and in the experiment with HCT-116 was over 100 µM throughout. Also, the GI50 with NCI-H226, with DMS-114 and with SF-295 was over 100 µM in each case. Besides, at Tubulin beta chain, the pIC50 (commonly the IC50 on a negative log10 scale, so that one unit is a factor of ten) was under 4.40.

`Oc1cc(-c2cccs2)nc2cc3c(cc12)OCO3`: the GI50 (as a rule, the concentration at which growth is held to half of that of the control) with SF-268 is 11.2 µM; in the experiment on KM-20L2, 14.5 µM; with RXF 393, 2.04 µM; with SK-MEL-5, 1.35 µM; with OVCAR-3, 7.94 µM; in the experiment on HCT-116 it was 4.79 µM. Besides, the GI50 in the experiment with NCI-H226 is 6.31 µM; in the experiment on DMS-114 it was 6.76 µM; in the experiment on SF-295, 3.24 µM. The same compound showed a pIC50 at Tubulin beta chain of 5.66.

As to `COc1ccc2nc(-c3ccccc3)cc(O)c2c1`, the inhibition – broadly, the relative decrease from the control value, in per cent – at Tubulin (Bos taurus) turned out to be 11%. Moreover, the pIC50 against Tubulin beta chain was 6.21.

In the case of `CN(C)c1ccc(-c2cc(O)c3cc4c(cc3n2)OCO4)cc1`, the GI50 with SF-268, with KM-20L2, with RXF 393, in the experiment on SK-MEL-5, in the experiment on OVCAR-3 and in the experiment on HCT-116 was over 100 µM in each case. Moreover, the GI50 with NCI-H226, in the experiment on DMS-114 and with SF-295 was over 100 µM throughout. The compound also gave a pIC50 at Tubulin beta chain of under 4.40.

On to `Oc1cc(-c2ccc3c(c2)OCO3)nc2cc3c(cc12)OCO3`, for which the GI50 in the experiment with SF-268 was 46.8 µM; in the experiment on KM-20L2, 26.3 µM; in the experiment with RXF 393, 20.9 µM; in the experiment with SK-MEL-5 it was 25.1 µM; in the experiment with OVCAR-3 it was 19.5 µM; in the experiment with HCT-116 it was 38 µM. In addition, the GI50 in the experiment on NCI-H226 is 39.8 µM; with DMS-114 it was 24 µM; in the experiment with SF-295, 29.5 µM. The pIC50 on Tubulin beta chain is 5.96.

For `Oc1c2c(nc3cc4c(cc13)OCO4)-c1ccccc1CC2`, the GI50 with SF-268, in the experiment with KM-20L2, with RXF 393, in the experiment on SK-MEL-5, in the experiment with OVCAR-3 and with HCT-116 was over 100 µM in each case. Also, the GI50 with NCI-H226, with DMS-114 and in the experiment on SF-295 was over 100 µM in each case. The compound also gave a pIC50 against Tubulin beta chain of under 4.40.

Take `COc1ccc(-c2cc(O)c3ccc(F)cc3n2)cc1`: the GI50 in the experiment with SF-268, with KM-20L2, in the experiment with RXF 393, with SK-MEL-5, in the experiment on OVCAR-3 and with HCT-116 was over 100 µM each time. The GI50 in the experiment with NCI-H226, with DMS-114 and in the experiment on SF-295 was over 100 µM throughout. The same compound had a pIC50 at Tubulin beta chain of under 4.40.

Consider `COc1cc(-c2cc(O)c3cc4c(cc3n2)OCO4)cc(OC)c1OC`, for which the GI50 is 32.4 µM in the experiment with SF-268; over 100 µM in the experiment with KM-20L2; 21.9 µM in the experiment on RXF 393; 93.3 µM in the experiment on SK-MEL-5; over 100 µM in the experiment on OVCAR-3; 74.1 µM in the experiment on HCT-116. Moreover, the results for the GI50 with NCI-H226, in the experiment with DMS-114 and in the experiment with SF-295 were over 100 µM, 83.2 µM and 32.4 µM, respectively. Further, the pIC50 against Tubulin beta chain was under 4.40.

Take `COc1ccc2nc(-c3ccccn3)cc(O)c2c1`: the GI50 is 24 µM in the experiment with SF-268; 35.5 µM in the experiment with KM-20L2; 2.51 µM in the experiment on RXF 393; 28.2 µM with SK-MEL-5; over 100 µM in the experiment with OVCAR-3; 33.9 µM in the experiment with HCT-116. For the same compound, the GI50 is 36.3 µM in the experiment with NCI-H226, 22.4 µM in the experiment with DMS-114 and 51.3 µM with SF-295. On Tubulin beta chain, this compound gave a pIC50 of under 4.40.

With `Oc1cc(-c2ccco2)nc2cc3c(cc12)OCO3`, the GI50 with SF-268 was 41.7 µM; in the experiment with KM-20L2, 21.4 µM; in the experiment with RXF 393 it was 25.1 µM; in the experiment with SK-MEL-5 it was 13.5 µM; in the experiment on OVCAR-3, 42.7 µM; with HCT-116, 39.8 µM. Further, the GI50 with NCI-H226 is 24.5 µM; in the experiment with DMS-114, 37.2 µM; in the experiment on SF-295, 28.2 µM. On Tubulin beta chain, this compound gave a pIC50 of 4.64.

Take `Oc1cc(-c2c[nH]c3ccccc23)nc2cc3c(cc12)OCO3`: the GI50 in the experiment with SF-268, in the experiment on KM-20L2, with RXF 393, in the experiment on SK-MEL-5, with OVCAR-3 and in the experiment on HCT-116 was over 100 µM throughout. Also, the GI50 with NCI-H226 was over 100 µM; in the experiment with DMS-114 it was over 100 µM; with SF-295 it was 91.2 µM. The same compound had a pIC50 on Tubulin beta chain of 5.89.

With `COc1ccc(OC)c(-c2cc(O)c3cc4c(cc3n2)OCO4)c1`, the GI50 is 8.32 µM with SF-268; 6.92 µM in the experiment on KM-20L2; 3.02 µM in the experiment with RXF 393; 4.07 µM with SK-MEL-5; 4.9 µM in the experiment on OVCAR-3; 3.24 µM in the experiment with HCT-116. Also, the GI50 in the experiment on NCI-H226 is 6.31 µM; in the experiment with DMS-114 it was 5.01 µM; in the experiment with SF-295 it was 6.61 µM. Also, the pIC50 against Tubulin beta chain was 5.26.

With `Oc1cc(-c2ccccc2Cl)nc2cc3c(cc12)OCO3`, the GI50 was 0.692 µM in the experiment on SF-268; 0.0363 µM with SK-MEL-5; 0.0776 µM in the experiment on OVCAR-3; 0.0871 µM in the experiment with HCT-116; 0.263 µM in the experiment with NCI-H226. Further, the inhibition at Tubulin (Bos taurus) came to 24%. At Tubulin beta chain, this compound showed a pIC50 of 6.05.

With `CN(C)c1cccc(-c2cc(O)c3cc4c(cc3n2)OCO4)c1`, the GI50 is 0.741 µM with SF-268; 0.229 µM in the experiment with KM-20L2; 0.24 µM in the experiment with RXF 393; 0.195 µM in the experiment on SK-MEL-5; 0.245 µM in the experiment with OVCAR-3; 0.372 µM with HCT-116. For the same compound, the GI50 in the experiment with NCI-H226 was 0.316 µM; with DMS-114, 0.407 µM; with SF-295, 0.24 µM. Moreover, the pIC50 against Tubulin beta chain is 6.15.

For `COc1ccc(-c2cc(O)c3cc4c(cc3n2)OCO4)cc1`, the GI50 in the experiment on SF-268 was over 100 µM; in the experiment with KM-20L2, over 100 µM; in the experiment on RXF 393, 38 µM; in the experiment with SK-MEL-5, over 100 µM; with OVCAR-3, over 100 µM; in the experiment with HCT-116, over 100 µM. Moreover, the GI50 with NCI-H226 was 28.8 µM; in the experiment on DMS-114, over 100 µM; with SF-295, over 100 µM. Further, the pIC50 against Tubulin beta chain is under 4.40.

Turning to `Oc1cc(-c2ccccn2)nc2ccc(Cl)cc12`, the GI50 in the experiment with SF-268 is 23.4 µM; with KM-20L2 it was 39.8 µM; with RXF 393 it was 33.9 µM; in the experiment on SK-MEL-5, 26.3 µM; with OVCAR-3, 63.1 µM; in the experiment with HCT-116, 26.3 µM. Further, the GI50 with NCI-H226 is 46.8 µM; with DMS-114, 13.8 µM; in the experiment on SF-295, 51.3 µM. On Tubulin beta chain, this compound showed a pIC50 of under 4.40.

For `COc1ccc(-c2cc(O)c3cc4c(cc3n2)OCO4)c(OC)c1`, the GI50 with SF-268 is 63.1 µM; in the experiment on KM-20L2, 42.7 µM; in the experiment with RXF 393, 45.7 µM; in the experiment with SK-MEL-5, 42.7 µM; in the experiment on OVCAR-3 it was over 100 µM; in the experiment with HCT-116, 40.7 µM. The values for the 50% growth inhibitory concentration (GI50) in the experiment on NCI-H226, with DMS-114 and with SF-295 were 93.3 µM, 26.3 µM and 45.7 µM, respectively. This compound gave a pIC50 against Tubulin beta chain of under 4.40.

In the case of `COc1ccc(-c2cc(O)c3cc4c(cc3n2)OCO4)c(OC)c1OC`, the GI50 in the experiment with SF-268, in the experiment on KM-20L2, in the experiment on RXF 393, in the experiment with SK-MEL-5, in the experiment with OVCAR-3 and in the experiment with HCT-116 was over 100 µM throughout. Moreover, the values for the GI50 in the experiment on NCI-H226, with DMS-114 and in the experiment with SF-295 were over 100 µM, 29.5 µM and 75.9 µM, respectively. At Tubulin beta chain, this compound gave a pIC50 of under 4.40.
